Measurements taken from PMC6146057 (ACS chemical neuroscience, 2018).
Residue numbers refer to the chain shown, from its start.

How the values were obtained:
[1] = target: T1, mouse M1 (Mus musculus, UniProt P12657); test: Calcium mobilization assay, mouse M1 cell line with low expression; format: cell-based
T1 sequence (P12657 1-460): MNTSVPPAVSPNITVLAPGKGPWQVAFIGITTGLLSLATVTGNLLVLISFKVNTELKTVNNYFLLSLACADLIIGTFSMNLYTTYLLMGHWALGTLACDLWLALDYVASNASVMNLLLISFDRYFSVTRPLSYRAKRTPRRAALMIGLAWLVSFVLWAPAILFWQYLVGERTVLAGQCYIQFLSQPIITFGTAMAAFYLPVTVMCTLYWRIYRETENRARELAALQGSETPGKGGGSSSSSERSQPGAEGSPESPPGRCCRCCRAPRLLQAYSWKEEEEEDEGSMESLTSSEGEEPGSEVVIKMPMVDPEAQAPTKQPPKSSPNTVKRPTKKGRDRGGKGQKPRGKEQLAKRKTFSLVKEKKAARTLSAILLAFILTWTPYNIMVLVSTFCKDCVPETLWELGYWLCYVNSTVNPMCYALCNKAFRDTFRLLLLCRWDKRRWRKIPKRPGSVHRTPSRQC

[2] = tested on: rat M2-M5; test: Calcium mobilization selectivity, rat M2-M5; format: cell-based; conditions: Figure 4B
Method in brief: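 Muscarinic receptor-expressing CHO cells were plated at 20,000 cells/well in medium without G418 the day before. They were loaded with 1.15 μM Fluo-4 AM for 45 min at 37 °C in HBSS with 20 mM HEPES and 2.5 mM probenecid. Test compound (10-point 1:3 series, top final 30 μM) was added for 2.5 min, then EC20 ACh for 1 min. Calcium flux was fitted with a four-parameter logistic curve.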

[3] = target: T2, M1 (Homo sapiens, UniProt P11229); test: M1 PAM potency at increasing ACh concentration; format: cell-based; conditions: for EC50: M1 PAM potency
T2 sequence (P11229 1-460): T1 sequence (P12657 1-460) with V5A, S254T, K320R, G337A, V413I

[4] = tested on: mice; test: High dose phenotypic mouse seizure liability screen; format: in vivo; conditions: 100 mg/kg i.p., up to 3 h
[5] = Plasma protein binding by equilibrium dialysis, cyno; format: in vitro ADME; conditions: cynomolgus monkey, pH 7.4
Method in brief: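 Plasma spiked with test article was dialysed against 25 mM phosphate buffer, pH 7.4, by equilibrium dialysis for 4 h at 37 °C with shaking. Aliquots from each chamber were matrix-matched, extracted with ice-cold acetonitrile, centrifuged and quantified by LC/MS/MS.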

[6] = Rat brain homogenate binding; format: in vitro ADME
[7] = target: cytochrome P450 2C9 (Homo sapiens, UniProt P11712); test: CYP450 inhibition in human liver microsomes, 2C9; format: in vitro ADME
cytochrome P450 2C9, sequence (P11712 whole entry): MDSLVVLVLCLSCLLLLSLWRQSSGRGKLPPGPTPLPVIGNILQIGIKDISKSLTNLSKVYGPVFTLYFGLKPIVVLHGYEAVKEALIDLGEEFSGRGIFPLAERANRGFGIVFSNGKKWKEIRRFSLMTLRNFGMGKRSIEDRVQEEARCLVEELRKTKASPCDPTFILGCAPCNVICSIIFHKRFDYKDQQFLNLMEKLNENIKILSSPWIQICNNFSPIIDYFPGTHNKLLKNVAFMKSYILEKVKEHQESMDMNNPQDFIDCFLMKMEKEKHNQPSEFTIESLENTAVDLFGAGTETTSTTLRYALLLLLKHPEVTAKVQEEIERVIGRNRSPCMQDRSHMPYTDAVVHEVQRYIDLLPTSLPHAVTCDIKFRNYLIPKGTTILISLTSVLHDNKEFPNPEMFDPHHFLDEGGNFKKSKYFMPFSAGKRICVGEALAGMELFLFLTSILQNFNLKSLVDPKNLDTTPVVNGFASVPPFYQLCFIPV

[8] = target: cytochrome P450 2D6 (Homo sapiens, UniProt P10635); test: CYP450 inhibition in human liver microsomes, 2D6; format: in vitro ADME
cytochrome P450 2D6, sequence (P10635 whole entry): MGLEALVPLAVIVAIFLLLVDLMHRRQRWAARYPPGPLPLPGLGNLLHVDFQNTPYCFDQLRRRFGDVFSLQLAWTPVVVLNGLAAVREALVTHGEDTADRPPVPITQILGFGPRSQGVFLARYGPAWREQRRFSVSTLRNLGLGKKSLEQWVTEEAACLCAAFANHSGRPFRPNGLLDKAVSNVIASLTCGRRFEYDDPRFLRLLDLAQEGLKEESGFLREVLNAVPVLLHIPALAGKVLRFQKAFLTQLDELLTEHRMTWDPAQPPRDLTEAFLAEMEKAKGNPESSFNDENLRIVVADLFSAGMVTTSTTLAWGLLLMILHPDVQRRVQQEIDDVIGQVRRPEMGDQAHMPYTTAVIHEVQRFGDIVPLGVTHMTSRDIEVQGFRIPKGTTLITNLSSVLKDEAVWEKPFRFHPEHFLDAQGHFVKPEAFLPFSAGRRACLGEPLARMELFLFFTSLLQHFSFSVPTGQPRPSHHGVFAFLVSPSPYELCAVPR

[9] = Rat brain:plasma distribution; format: in vivo; conditions: male, Sprague-Dawley, brain and plasma, intravenous
Method in brief: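 Dual-cannulated male Sprague–Dawley rats received a cassette IV dose of 0.2–0.25 mg/kg per compound via the jugular vein. The vehicle was about 10% ethanol, 40% PEG400 and 50% DMSO. Carotid blood and brain were collected at 0.25 h. Brains were rinsed in PBS, snap frozen and bead-homogenised, and plasma and brain were analysed by LC/MS/MS.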

[10] = Mouse plasma-brain exposure; format: in vivo; conditions: male, C57BL/6J, brain and plasma, intraperitoneal, 100 mg/kg
Method in brief: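 Male C57BL/6J mice aged 7–9 weeks were dosed i.p. with test compound in 10% Tween 80 (1–10 mg/mL, 10 mL/kg). Brain and trunk blood were collected at 0.25 h. Brains were washed in cold saline and frozen on dry ice. EDTA plasma was separated, and both matrices were analysed by LC/MS/MS.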

[11] = target: P-gp (Homo sapiens, UniProt P08183); test: MDCK P-gp efflux and permeability; format: in vitro ADME
P-gp, sequence (P08183 whole entry): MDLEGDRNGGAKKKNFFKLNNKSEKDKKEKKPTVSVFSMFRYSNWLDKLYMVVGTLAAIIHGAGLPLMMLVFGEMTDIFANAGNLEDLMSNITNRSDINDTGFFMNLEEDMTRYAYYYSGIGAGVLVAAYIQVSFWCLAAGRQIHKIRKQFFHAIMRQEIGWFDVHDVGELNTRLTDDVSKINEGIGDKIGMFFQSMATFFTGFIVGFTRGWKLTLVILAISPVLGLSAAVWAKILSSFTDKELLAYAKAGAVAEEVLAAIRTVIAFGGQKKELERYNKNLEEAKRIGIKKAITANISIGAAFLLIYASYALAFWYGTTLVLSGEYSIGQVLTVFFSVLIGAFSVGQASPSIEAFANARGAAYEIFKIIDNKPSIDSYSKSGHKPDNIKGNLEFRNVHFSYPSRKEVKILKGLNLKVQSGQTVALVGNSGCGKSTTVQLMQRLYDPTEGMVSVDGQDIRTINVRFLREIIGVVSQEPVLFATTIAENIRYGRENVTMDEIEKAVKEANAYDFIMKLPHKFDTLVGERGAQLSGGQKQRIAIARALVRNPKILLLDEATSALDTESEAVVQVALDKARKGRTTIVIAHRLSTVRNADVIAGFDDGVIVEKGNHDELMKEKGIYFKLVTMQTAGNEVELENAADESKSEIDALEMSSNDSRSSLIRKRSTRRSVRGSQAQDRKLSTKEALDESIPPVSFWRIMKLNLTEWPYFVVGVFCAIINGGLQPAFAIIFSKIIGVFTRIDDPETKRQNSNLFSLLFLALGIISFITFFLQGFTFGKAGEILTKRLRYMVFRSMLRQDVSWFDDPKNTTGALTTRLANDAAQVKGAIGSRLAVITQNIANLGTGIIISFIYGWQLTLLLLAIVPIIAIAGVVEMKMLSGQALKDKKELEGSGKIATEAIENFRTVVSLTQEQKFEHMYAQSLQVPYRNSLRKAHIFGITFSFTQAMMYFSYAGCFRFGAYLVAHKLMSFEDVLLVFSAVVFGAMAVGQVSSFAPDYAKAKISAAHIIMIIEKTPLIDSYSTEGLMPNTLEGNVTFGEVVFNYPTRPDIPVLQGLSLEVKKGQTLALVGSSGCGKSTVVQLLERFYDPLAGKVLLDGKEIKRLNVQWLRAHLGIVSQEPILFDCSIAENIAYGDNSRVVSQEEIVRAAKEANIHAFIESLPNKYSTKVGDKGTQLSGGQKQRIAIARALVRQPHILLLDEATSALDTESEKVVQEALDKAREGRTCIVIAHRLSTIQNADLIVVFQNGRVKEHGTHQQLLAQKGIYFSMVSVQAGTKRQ

[12] = Rat PK IV/PO crossover study; format: in vivo
Method in brief: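 Male Sprague–Dawley rats with carotid and jugular cannulae (n = 2) were dosed IV at 1.0 mg/kg in 10% EtOH, 50% PEG 400 and 40% saline. For oral dosing, fasted rats received 3 mg/kg by gavage as a microsuspension in 30% Captisol. Carotid blood was sampled from 0.117 to 24 h, and EDTA plasma was analysed by LC/MS/MS. Parameters came from noncompartmental analysis.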

[13] = Cynomolgus monkey IV/PO PK study; format: in vivo
Method in brief: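 Male cynomolgus monkeys (n = 3) received a single IV bolus of 1 mg/kg in ethanol:PEG400:saline (10:60:30, v/v/v) and a single oral dose of 3 mg/kg in 30% aqueous Captisol. Plasma PK parameters were calculated by noncompartmental analysis.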

[14] = tested on: rats; test: Modified Irwin Toxicology Battery in rats; format: in vivo, rat; conditions: 56.6 mg/kg i.p.
Method in brief: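 Rats received vehicle or test compound at 56.6 mg/kg i.p. in 10% Tween 80 (2 mL/kg; n = 3) after baseline assessment. A blinded observer scored autonomic and somatomotor parameters at 15, 30, 60, 180 and […].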

[15] = ACh concentration increased to EC70
[16] = male, cynomolgus monkey, plasma, intravenous, 1 mg/kg

O=C(N[C@H]1CCCC[C@@H]1O)[C@H]1CN(Cc2ccc(-n3cccn3)cc2)c2ccccc2O1 [VU0486846, (2R)-N-[(1S,2S)-2-Hydroxycyclohexyl]-4-[(4-pyrazol-1-ylphenyl)-methyl]-2,3-dihydro-1,4-benzoxazine-2-carboxamide]
EC50 ([1]; M1 PAM EC50, mouse M1 cell line): 600 nM
EC50 ([1]; M1 PAM pEC50, mouse M1 cell line): 562 nM
M1 PAM efficacy, % ACh Max ([1]; mouse M1 cell line): 77 ± 4 % ACh Max
M1 agonism, % ACh Max ([1]; mouse M1 cell line, compound alone): 9 ± 1 % ACh Max
Activity at rat M2–M5 (selectivity) [2]: highly selective
Activity at rat M2–M5 (selectivity) ([2]; listed as 16): inactive
M1 PAM efficacy, % ACh Max [3, 15]: 90 ± 1 % ACh Max
EC50 [3, 15]: 68 ± 11 nM
EC50 ([3]; very low level of ACh (~EC9)): 430 ± 120 nM
M1 PAM efficacy, % ACh Max ([3]; very low level of ACh (~EC9)): 84 ± 2 % ACh Max
Seizure liability [4]: devoid of seizure liability
fraction unbound at 4 h [5]: 0.016
fraction unbound [6]: 0.03
IC50 [7]: 18800 nM
IC50 [8]: 29800 nM
Kp at 0.25 h [9]: 0.18
Kp uu at 0.25 h [9]: 0.05
Kp at 0.25 h [10]: 0.67
Kp uu at 0.25 h [10]: 0.17
human P-gp substrate ([11]; MDCK): not a human P-gp substrate
Papp ([11]; human, MDCK): 30 ×10⁻⁶ cm/s
efflux ratio ([11]; human, MDCK-MDR1): 0.9
half-life ([12]; male, Sprague-Dawley, rat, plasma): 1.2 h
Vd ([12]; male, Sprague-Dawley, rat, plasma, intravenous, 1 mg/kg): 1.8 L/kg
clearance ([12]; male, Sprague-Dawley, rat, plasma, iv, 1 mg/kg): 89 mL/min/kg
bioavailability ([12]; male, Sprague-Dawley, rat, plasma, po, 3 mg/kg): 95.9%
Adverse events or cholinergic side effects in PK study ([12]; rat PK study): No adverse events or cholinergic side effects
Adverse events or cholinergic side effects in PK study ([13]; cynomolgus monkey PK study): No adverse events or cholinergic side effects
half-life ([13]; male, cynomolgus monkey, plasma, 1 mg/kg): 4.2 h
Vd [13, 16]: 1 L/kg
clearance [13, 16]: 18 mL/min/kg
bioavailability ([13]; male, cynomolgus monkey, plasma, po, 3 mg/kg): 37%
free brain levels [14]: 32 nM
free terminal plasma exposure [14]: 489 nM
total brain levels [14]: 1.15 µM
total terminal plasma exposure [14]: 4.4 µM
Cholinergic side effects or adverse effects ([14]; 3 h evaluation period): did not produce any cholinergic side effects or pronounced adverse effects
